Screening data deposited in PubChem BioAssay by several laboratories.
Most compounds without a hit are left out; they make up all but 6.7% or so of the library.
CSC inhib – cancer stem cell inhibition. cancer stem cell-like cells viability, luminescence. inhibition, % at 7.5 µM. actives 1.1% (n = 300,000). AID 2717; in the data active = inhibition above about 75%; inconclusive = no clear call, values can overlap the other calls; tested in HMLE shEcad cells
PREPL inhibitor – inhibitors of human prolyl oligopeptidase-like enzyme PREPL. inhibition, % at 5.96 µM. AID 2751. actives 0.68% (n = 320,000). recombinant PREPL, fluorescence polarization activity-based probe; in the data active = inhibition above about 43%;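 note: 0% = enzyme with DMSO and 100% = wells lacking enzyme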
Target sequence (Q4J6C6 whole entry, looked up): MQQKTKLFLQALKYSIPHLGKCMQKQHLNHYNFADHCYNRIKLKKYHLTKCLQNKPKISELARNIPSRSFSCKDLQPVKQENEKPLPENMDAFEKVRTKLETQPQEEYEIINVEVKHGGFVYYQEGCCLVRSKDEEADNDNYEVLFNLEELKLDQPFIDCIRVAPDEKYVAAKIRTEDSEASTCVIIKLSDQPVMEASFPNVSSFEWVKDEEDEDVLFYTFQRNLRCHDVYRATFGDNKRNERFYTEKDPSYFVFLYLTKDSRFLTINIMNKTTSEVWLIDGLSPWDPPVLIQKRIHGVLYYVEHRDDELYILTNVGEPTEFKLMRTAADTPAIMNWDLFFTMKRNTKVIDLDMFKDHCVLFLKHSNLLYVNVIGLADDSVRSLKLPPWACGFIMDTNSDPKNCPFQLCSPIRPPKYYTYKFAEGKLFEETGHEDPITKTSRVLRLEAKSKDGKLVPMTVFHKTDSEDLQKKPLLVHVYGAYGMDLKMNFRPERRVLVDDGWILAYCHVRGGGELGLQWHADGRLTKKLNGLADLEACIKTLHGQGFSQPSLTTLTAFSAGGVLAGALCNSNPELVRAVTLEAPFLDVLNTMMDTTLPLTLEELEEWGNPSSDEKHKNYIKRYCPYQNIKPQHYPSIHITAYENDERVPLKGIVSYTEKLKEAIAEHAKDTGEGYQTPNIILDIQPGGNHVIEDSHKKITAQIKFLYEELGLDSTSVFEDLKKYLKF
Beta cell apopt – blocks beta cell apoptosis | INS-1E cytokine-induced death, ATP luminescence, 48 h; percent of positive-control rescue, neutral wells zero | protection from apoptosis, % (no concentration beside the values) | actives 0.8% (n = 300,000);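 active = Every replicate reaches about 75%, or at least half do and their mean reaches it too, limit read from the data; inconclusive = At least half of replicates reach the limit but their mean does not; inactive = Under half of replicates reach the limit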;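 note: 0% = cytokine-treated negative control wells and 100% = positive control rescue; higher means more ATP so stronger rescue from cytokine killing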
GRIN3A LBD mod – modulates the human NR3A ligand-binding domain; actives 2.5% (n = 340,000); AID 1259313; NR3A LBD differential scanning fluorimetry, Tm shift; 0% = protein alone, 100% = glycine-bound protein; Tm shift relative to glycine control, % at 25 µM;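 active = melting temperature shift of at least 10% of the positive control shift, at one fixed dose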
CHOP inh – blocks CHOP induction under ER stress; CHO-K1 CHOP-promoter luciferase, tunicamycin-induced, 15-18 h; AID 2732; actives 3.8% (n = 220,000); inhibition, % at 10 µM;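 active = compounds that reduced the stress-induced luciferase reporter signal by more than about 70% of percent inhibition, limit read from the data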;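 note: 0% = tunicamycin plus vehicle and 100% = wells without tunicamycin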
T cruzi inh – T. cruzi replication inhibition; T. cruzi beta-gal in NIH3T3, luminescence, 90 h; inhibition, % (concentration not given with the values); actives 1.4% (n = 300,000); AID 1885;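 active = mean inhibition across valid replicates above about 55%, limit read from the data; inconclusive = mean below that limit but half or more replicates reach it; inactive = mean below it, under half of replicates reach it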;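 note: signal also drops with host cell toxicity which is not excluded here; 0% = plate median of DMSO wells and 100% = zero luminescence signal; higher percent means less beta-gal luminescence so fewer parasites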
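assay system = mouse NIH/3T3 fibroblasts infected with β-gal-expressing T. cruzi Tulahuen C4 | input = 5,000 NIH/3T3 host cells per well | buffer or medium = DMEM plus 2% FBS | timing = 3 h host attachment, then at least 90 h co-culture | measured by = GalScreen luminescence, 60 min | evaluation = luminescence reflecting intracellular parasite burden, expressed as percent inhibition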
The depositor's hits bear a star; ? = inconclusive; / = no result given.

SMILES | CSC inhib | PREPL inhibitor | Beta cell apopt | GRIN3A LBD mod | CHOP inh | T cruzi inh
COc1ccc2sc(-c3ccccc3OC)c(-c3ccc(OCCN4CCOCC4)cc3)c2c1 | / | / | / | 2.0 | / | /
Cc1ccc(C(=O)N/C(=C\c2ccc(-c3ccc(Br)cc3)o2)C(=O)NCCCN(C)C)cc1 | ? | 19.4 | 100.4* | -0.8 | 33.0 | 77.1*
Cc1ccc(NNC(=O)C(=O)N2CCCCC2)cc1 | 112.0* | -9.9 | / | 0.2 | -31.8 | 42.7
NC1=NC[C@H](Cc2ccccc2)N1CCCCC1CCCCC1 | 19.8 | -2.3 | 112.1* | -11.5 | 31.1 | 48.4
CCOC(=O)C1=C(CC)Nc2ccccc2N=C1NC(=O)c1cc(S(=O)(=O)N(C)C)ccc1Cl | 5.0 | 7.2 | 5.3 | 17.2* | -31.4 | 5.0
CCCCCCCCn1ccc(=N)cc1 | 25.0 | 3.3 | 130.2* | 2.5 | 62.1 | 38.5
Cc1cccc(Nc2nnc(SCC(=O)Nc3cccc(S(=O)(=O)N4CCCCC4)c3)s2)c1 | 23.2 | -4.3 | 0.1 | 14.6* | 13.6 | -4.3
O=C(COC(=O)CCS(=O)(=O)c1ccccc1)Nc1ccc(N2CCCCC2)cc1 | -9.6 | 7.5 | -6.8 | -4.8 | / | /
COC(=O)c1[nH]c2ccccc2c1NC(=O)Oc1ccccc1 | -2.2 | 4.5 | / | 17.0* | -5.2 | 3.3
CC(=O)C[C@H](O)CC(=O)[C@H]1OC(=O)CCCCCCCc2ccccc21 | 12.9 | 36.0 | -4.9 | 0.2 | / | /
COc1cccc(C(=O)COc2ccc3c(C)cc(=O)oc3c2)c1 | 43.7 | / | 16.0 | 0.0 | / | -8.0
CCOc1ccc(S(=O)(=O)N2CCN(C(=O)CN3C(=O)NC(C)(C)C3=O)CC2)cc1 | / | 9.3 | -3.1 | 1.0 | / | /
Nc1c(C(=O)O)sc2nc(-c3ccccc3)c3c(c12)CCCC3 | 0.4 | -3.1 | -4.0 | -1.0 | 15.6 | 0.3
O=C1CN(C(=O)c2cc([N+](=O)[O-])ccc2Cl)C(c2ccc(F)cc2)c2cc(F)ccc2N1 (configuration not stated) | -9.8 | 15.3 | / | 1.0 | -7.0 | -4.8
Cc1nn(-c2ccccc2)c(Cl)c1/C=N/Nc1nc2ccccc2n1C | 24.7 | 15.2 | 25.5 | -9.9 | 13.6 | 55.2*
Cc1ccccc1CCN1CCCC(CN(C)C(=O)c2ccc3ncccc3c2)C1 (configuration not stated) | 1.5 | 9.2 | -0.4 | 0.3 | / | 39.0
Cn1ncc(Br)c1C(=O)NC12CC3CC(CC(C3)C1)C2 | -17.6 | -9.2 | 0.2 | 0.1 | -13.5 | 6.4
Cc1cc(C)nc(NC(=NCCc2c[nH]c3ccccc23)NC(=O)Nc2ccc(Cl)c(Cl)c2)n1 | 8.3 | 10.8 | 8.6 | 27.4* | 53.0 | 62.2*
CC1CCN(C(=O)CNS(=O)(=O)c2ccc(Br)s2)CC1 | -15.7 | 4.3 | -1.6 | 4.8 | 26.0 | -4.5
COc1cc(SC)ccc1C(=O)NCCOc1c(C)cc(C)cc1C | 4.5 | 7.6 | 2.8 | 3.5 | 91.2* | 26.9
N=c1ccn(Cc2ccc(F)cc2)cc1 | -3.2 | 6.7 | -3.8 | 1.2 | 5.3 | -21.4
COc1cccc(NC(=O)Nc2nnc(-c3ccccc3SCc3ccccc3)s2)c1 | -0.3 | -6.4 | 34.4 | 7.0 | 61.6 | /
COc1ccc(CCNC(=O)c2cc(-c3cc(C)c(C)cc3O)n[nH]2)cc1OC | -5.3 | 14.9 | 1.4 | -4.1 | -21.2 | 16.7
COCc1cc(S(=O)c2ccc(Cl)cc2)nc(C)n1 (configuration not stated) | / | / | / | -11.9 | 0.9 | 61.3*
Cn1nnnc1Sc1ncnc2scc(-c3ccc(Cl)cc3)c12 | 82.7* | 12.1 | -9.1 | -0.5 | / | /
SMILES | CSC inhib | PREPL inhibitor | Beta cell apopt | GRIN3A LBD mod | CHOP inh | T cruzi inh
CCOc1cc(CNCCO)cc(Br)c1OCc1ccc(Cl)cc1 | 84.8* | -42.5 | 36.5 | -3.4 | 75.5* | 2.1
CCc1ccc(N=C2NC(=O)/C(=C/c3cc(OC)c(O)c(OC)c3)S2)cc1 | 68.2 | / | 3.2 | 2.8 | / | 0.7
Cc1ccc(OCCN2CCN(c3nc(NCc4ccco4)c4ccccc4n3)CC2)cc1 | 111.5* | 19.9 | 4.0 | -18.4 | 51.0 | 69.9*
CCNc1c([N+](=O)[O-])c(=O)oc2ccccc12 | -13.8 | 0.3 | -5.3 | -2.7 | 30.3 | -4.5
CN1CCN(CCOc2ccc(Cl)c(Cl)c2)CC1 | 34.6 | 12.2 | -6.2 | -3.9 | 12.0 | 55.8*
Cc1cccc(CCN(C(=O)c2csnn2)C(C(=O)NC2CCCC2)c2ccco2)c1 (configuration not stated) | -8.1 | 3.6 | -0.8 | 1.1 | / | 11.6
Nc1nc(SCc2ccccc2Cl)nc2nc3c(cc12)CCCC3 | 0.8 | 15.3 | 5.4 | -2.0 | 16.8 | 2.3
CC(C)c1ccc(S(=O)(=O)N(C)C2(C)CCS(=O)(=O)C2)cc1 (configuration not stated) | -13.6 | 1.8 | -1.9 | -0.9 | / | -0.9
COc1ccc(-c2csc(NC(=O)CSc3nc(C)nc4sc(C(=O)O)c(C)c34)n2)cc1 | 24.6 | -10.4 | 3.5 | -2.6 | 5.9 | 21.1
CCCCCCc1nnc(N)s1 | 10.1 | 1.2 | -4.6 | 2.2 | 8.0 | -0.9
COc1ccccc1-c1nc(-c2ccccn2)no1 | 44.5 | 0.4 | / | -1.4 | 59.4 | -9.6
CC(=O)Nc1c(S(=O)(=O)c2ccccc2)c2nc3ccccc3nc2n1Cc1ccccc1 | -4.0 | 2.2 | -0.9 | -6.1 | 18.8 | 18.7
CCc1cc2ccccc2nc1SCC(=O)Nc1cc(C)on1 | -1.3 | -4.2 | / | 1.4 | 60.7 | -5.9
CC(=O)NCCC(=O)N1CCCC(N2CCN(c3cccc(Cl)c3)CC2)C1 (configuration not stated) | -2.9 | -3.9 | / | -3.5 | / | -6.4
O=C(CCS(=O)(=O)c1ccccc1)Nc1ccc(-c2nc3ccccc3s2)c(O)c1 | -4.6 | 3.2 | -5.1 | 14.9* | -5.7 | -7.0
CCCC(=O)NC(c1cccs1)c1cc(Cl)c2cccnc2c1O (configuration not stated) | 10.9 | 28.4 | 93.2* | -4.9 | 74.8* | 77.7*
COc1ccc(C(=O)N2CCN(c3ccc(NC(=O)Cc4ccccc4)cc3)CC2)cc1 | -13.9 | 19.5 | 8.2 | -4.3 | / | -1.9
Cc1cc(/C=C2\C(=N)N3C(SCc4ccccc4)=NSC3=NC2=O)c(C)n1Cc1ccccc1 | 11.0 | 9.9 | 9.1 | 14.0* | 87.6* | -12.7
O=[N+]([O-])c1ccc(N=NN(CCO)CCO)cc1 | 4.9 | 8.7 | -2.4 | 1.8 | -1.0 | -15.6
Cc1ccc2cc(/C=N/NC(=O)c3ccccc3O)c(Cl)nc2c1 | -4.1 | 16.1 | 2.7 | 18.9* | 9.2 | -1.8
Cc1[nH]c(=S)[nH]c(=O)c1CCC1OCCO1 | -9.2 | 8.5 | 5.3 | 13.5* | -6.9 | 2.8
Cc1nc(NCCNC(=O)c2ccco2)c2c(C)c(C)sc2n1 | -17.2 | 2.1 | 2.6 | 13.9* | 39.3 | /
O=C(Cc1ccc([N+](=O)[O-])cc1)N/N=C/c1ccc([N+](=O)[O-])o1 | -15.9 | 10.4 | 97.2* | -2.4 | -30.9 | 107.2*
COc1ccc(C(=O)Nc2ncc3c(n2)CC(C)CC3=O)cc1 (configuration not stated) | -2.8 | -2.7 | -1.4 | -0.9 | -2.8 | 63.9*
O=C(COC(=O)c1cc([N+](=O)[O-])ccc1N1CCOCC1)NCCc1ccccc1 | -10.6 | 18.7 | -3.7 | 15.9* | / | -7.0
Cc1ccccc1Nc1nc(NCc2ccco2)c2ccccc2n1 | 22.0 | -26.3 | 36.7 | -4.3 | 18.8 | 57.6*
